# Experimental data of several laboratories.
# Compare with care: the assays were run in different laboratories.
# Target: Ephrin type-A receptor 3 (EPHA3, Homo sapiens, UniProt P29320)
# One construct used (P29320 21-983): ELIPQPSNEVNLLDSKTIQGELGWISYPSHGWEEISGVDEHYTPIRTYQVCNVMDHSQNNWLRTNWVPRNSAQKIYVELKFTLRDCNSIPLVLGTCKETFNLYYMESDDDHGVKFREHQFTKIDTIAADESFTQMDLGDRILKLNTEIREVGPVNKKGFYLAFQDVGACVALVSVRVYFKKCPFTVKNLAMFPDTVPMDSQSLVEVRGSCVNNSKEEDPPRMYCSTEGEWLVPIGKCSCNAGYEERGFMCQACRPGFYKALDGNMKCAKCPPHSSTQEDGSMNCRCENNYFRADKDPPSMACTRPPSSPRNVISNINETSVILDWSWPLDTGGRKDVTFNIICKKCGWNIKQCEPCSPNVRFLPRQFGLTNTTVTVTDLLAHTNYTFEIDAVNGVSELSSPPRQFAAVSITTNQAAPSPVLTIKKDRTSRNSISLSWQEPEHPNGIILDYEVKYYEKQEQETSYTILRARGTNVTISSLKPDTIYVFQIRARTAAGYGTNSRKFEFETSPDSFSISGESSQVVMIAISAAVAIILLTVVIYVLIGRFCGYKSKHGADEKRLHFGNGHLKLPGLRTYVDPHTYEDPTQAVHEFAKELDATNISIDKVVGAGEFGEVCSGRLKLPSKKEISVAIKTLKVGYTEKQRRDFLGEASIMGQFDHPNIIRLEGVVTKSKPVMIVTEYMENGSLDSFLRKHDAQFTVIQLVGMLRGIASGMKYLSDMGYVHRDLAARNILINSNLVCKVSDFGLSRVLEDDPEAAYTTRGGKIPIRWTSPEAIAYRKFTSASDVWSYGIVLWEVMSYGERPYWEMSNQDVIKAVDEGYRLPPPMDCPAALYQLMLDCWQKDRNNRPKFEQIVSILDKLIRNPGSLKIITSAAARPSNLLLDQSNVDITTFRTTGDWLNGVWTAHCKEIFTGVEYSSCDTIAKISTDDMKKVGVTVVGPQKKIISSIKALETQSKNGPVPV
SMILES,observed,technique,concentration,remaining binding
O=C(c1ccc(Nc2ncc(Cl)c(-c3cc4ccccc4s3)n2)cc1)N1CCC(N2CCCC2)CC1,binding,competition with immobilised ligand,1 µM,84%
CCN1CCN(Cc2ccc(C(=O)Nc3ccc(C)c(Oc4ccc5c(c4)CC(=O)N5)c3)cc2C(F)(F)F)CC1,binding,competition with immobilised ligand,1 µM,76%
CN(C)c1nccc(-c2cnc3ncccn23)n1,binding,,1 µM,100%
O=C(Nc1c[nH]nc1C(=O)NC1CCNCC1)c1cc(F)cc(F)c1,binding,competition with immobilised ligand,1 µM,100%
COc1ncc2cc3ccccc3nc2c1C#N,cell-free assay,competition with immobilised ligand,5 µM,96%
N[C@H]1CCN(c2nccc(-c3cnn4ncccc34)n2)C1,binding,,1 µM,98%
Cc1cc(NC(=O)c2cccc(S(F)(F)(F)(F)F)c2)cc(-n2ccn3nc(-c4cccnc4)cc23)c1,cell-free assay,competition with immobilised ligand,1 µM,100%
CN(C)c1ncc(F)c(-c2cnn3ncccc23)n1,binding,,1 µM,100%
O=C(NCCCN1CCOCC1)c1ccc(Nc2ncc(Cl)c(-c3ccc(Cl)s3)n2)cc1,binding,competition with immobilised ligand,1 µM,63%
C[C@H](NC(=O)c1cnc2n1[C@](C)(Cc1ccc(C#N)cc1)C(=O)N2c1cc(Cl)c(F)c(Cl)c1)C(=O)NC1(c2ccccn2)CC1,cell-free assay,competition with immobilised ligand,1 µM,88%
CN(CCCC(F)(F)F)c1nccc(-c2cnn3ncccc23)n1,binding,,1 µM,100%
CNC(=O)[C@@H]1CC[C@@H](n2c(-c3ccc4cnccc4c3)nc3ccc(C(=O)NCc4cccc(C(N)=O)c4)cc32)C1,binding,competition with immobilised ligand,1 µM,96%
CC(=O)N1CCC(c2ccc(C(=O)NC3=NCCN3)cc2C(F)(F)F)CC1,cell-free assay,competition with immobilised ligand,1 µM,95%
CN(C)c1nccc(-c2cnn3ncccc23)n1,binding,,1 µM,90%
Cn1nc(C(=O)NCc2ccc(C(=O)O)cc2)cc1-c1ccc2[nH]ccc2c1,cell-free assay,competition with immobilised ligand,0.1 µM,89%
C[C@H]1CCN(c2nccc(-c3cnn4ncccc34)n2)C1,binding,,1 µM,100%
C[C@H](c1cccc(C#N)c1)n1cc(Cl)cc(C(N)=O)c1=N,cell-free assay,competition with immobilised ligand,1 µM,100%
Nc1ncc2c(n1)-c1c([nH]c3ccc(C#CC4CC4)cc13)CCCC2,binding,competition with immobilised ligand,1 µM,100%
C[C@H](c1ccnc(Nc2nc3ccc(-c4cc(N(C)C)ncn4)cc3[nH]2)c1)N1CCN(C(=O)CC(F)(F)F)CC1,cell-free assay,competition with immobilised ligand,0.1 µM,100%
c1cncc(-c2cccc(Nc3nccc(NC4CCCCC4)n3)c2)c1,binding,competition with immobilised ligand,10 µM,68%
